According to paper PMC2948526 (Antiviral chemistry & chemotherapy, 2010):

Experiments:
Ad4 = Ad4 yield reduction assay; assay type: cell-based, human adenovirus type-4; details: A549 cells, 10 μM olomoucine II, 100 μM cidofovir or both
Outline: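 Confluent A549 monolayers were infected with 2,000 PFU/well Ad4 (multistep growth curve, MOI 0.01) for 1 h at 37°C with rocking. They were rinsed, then kept in medium with 10 μM test compound, 100 μM cidofovir, or both. Cells and media were harvested separately at 6–96 h, and released and total virus were titrated on A549 cells. The 0 h point is the inoculum.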

[1] = tested on: human fetal foreskin fibroblast cells; assay: Apoptosis as caspase-3/7 activity; assay type: cell-based; details: 15–50 μM olomoucine II; 24, 48, 72 h
Outline: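 Confluent HFFF cells (DMEM, 10% heat-inactivated FBS) were exposed for 24, 48 or 72 h to test compound dilutions, to mock treatment, or to serum deprivation. Caspase-3/7 activity was read by Caspase-Glo 3/7 luminescence, following the kit protocol. Values are blank-subtracted relative luminescence units ± SD.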

CDK9 = details: cited from earlier work
HFFF cells = assay: WST-1 cytotoxicity assay, HFFF cells; assay type: cell-based, human; details: 2.4–5.3 μM olomoucine II, WST-1, fibroblasts
[2] = WST-1 cytotoxicity assay, HFFF cells; assay type: cell-based, human; details: human, HFFF cells (human fetal foreskin fibroblasts), confluent
[3] = WST-1 cytotoxicity assay, A549 cells; assay type: cell-based; details: human, A549 cells (human lung carcinoma epithelial cells)
Outline: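 A549 cells were grown in DMEM with 10% heat-inactivated FBS and antibiotics, then exposed to test compound. Viability was measured with a WST-1 kit, following the kit protocol, as absorbance at 450 nm.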

SMILES | Reduction of total virus yield (Ad4; 24 h post-infection) | Reduction of total virus yield (Ad4; 48 h post-infection) [log] | Reduction of total virus yield (Ad4; 96 h post-infection) | Caspase-3/7 activity [1] | Higher inhibitory activity for CDK9 compared with roscovitine (CDK9) [fold] | Cytotoxicity at antiviral IC50 levels (HFFF cells) | CC50 at 24 h [2] [µM] | CC50 at 48 h [2] [µM] | CC50 at 72 h [2] [µM] | CC50 at 96 h [2] [µM] | CC50 at 168 h [2] [µM] | CC50 at 48 h [3] [µM] | CC50 at 96 h [3] [µM] | CC50 at 120 h [3] [µM]
CC[C@H](CO)Nc1nc(NCc2ccccc2O)c2ncn(C(C)C)c2n1 [Olomoucine II, 6-(2-hydroxybenzylamino)-2-{[(1R)-(hydroxymethyl)propyl]amino}-9-isopropylpurine] | 5 log (log10 PFU) | 1 | no overall effect on virus yield | caspase activation | 10 | no significant cytotoxicity was detected | > 100 | 73 ± 4 | 16 ± 2 | 17 ± 2 | 16 ± 3 | > 100 | > 100 | > 100
CC[C@H](CO)Nc1nc(NCc2ccccc2)c2ncn(C(C)C)c2n1 [Roscovitine, 2-(R)-(1-ethyl-2-hydroxyethylamino)-6-benzylamino-9-isopropylpurine, reference compound] |  |  |  |  |  |  | > 100 | 84 ± 5 | 21 ± 2 |  | 30 ± 4 | > 100 | > 100 | > 100
Nc1ccn(C[C@@H](CO)OCP(=O)(O)O)c(=O)n1 [Cidofovir, (S)-1-[3-hydroxy-2-(phosphonylmethoxy)propyl]-cytosine, reference compound] | 2 log (log10 PFU) | 2 | 3 log |  |  |  |  |  |  |  |  |  |  | 
